The text below walks through data of PMC9016318 (Cancer Research and Treatment : Official Journal of Korean …, 2021).

No end group written: not given here.

The subject of one data set is Cal27 cells. In words: CCK-8 cytotoxicity, Cal27 cells. Type of data set: cell-based, human. The settings on record: CCK-8, 64 μM, 24 hours. In a few lines:
(§1)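 Cells were seeded in 96-well plates and cultured 24 h: Jurkat T at 4,000/well, Cal27 at 2,000/well. Test peptide was added at 1–64 μM for 24 h, then CCK-8 for 2 h, and absorbance was read at 450. Viability % = (sample − no-cell baseline with peptide)/(untreated control − no-cell blank) × 100. Data are mean±standard error of three separate experiments.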

The subject of a further data set is Jurkat T cells. In words: CCK-8 cytotoxicity, Jurkat T cells. Type of data set: cell-based, human. The following applies: CCK-8, 64 μM, 24 hours. In a few lines:
as §1

The test system of the next data set is ICIK cells. The experiment in a line: CCK-8 cytotoxicity, ICIK cells. The format is cell-based, human. The following applies: CCK-8, 64 μM, 24 hours. In outline: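 ICIK cells were human blood PBMCs, Ficoll-separated, held overnight at 4°C on anti-CD3 (OKT3, 10 μg/mL) coated dishes, then grown 10 days in RPMI 1640/10% FBS with IFN-γ 2000 U/mL and IL-2 10 ng/mL. They were seeded at 4,000/well and cultured 24 h. Test peptide at 1–64 μM was added for 24 h, then CCK-8 for 2 h, and absorbance read at 450. Viability was blank/baseline-corrected against untreated wells.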

In data set [1] the target is human recombinant PD-1 protein (human, UniProt Q15116). In words: SPR. (In general: SPR reads the build-up and loss of mass on a sensor chip optically.)
human recombinant PD-1 protein, sequence (Q15116 25-170): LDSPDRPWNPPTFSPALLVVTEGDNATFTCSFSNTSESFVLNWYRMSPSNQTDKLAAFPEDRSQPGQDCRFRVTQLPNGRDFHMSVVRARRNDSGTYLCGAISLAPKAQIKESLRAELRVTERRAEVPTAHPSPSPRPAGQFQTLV

Broadly, the Kd is the concentration at which binding is half-saturated.

For the molecule “SRLKEIANSPTQFWRMVARNTLGNGAKQSLNIEHARL [nABP284]”, in the data set with Cal27 cells, the “cytotoxicity to stimulated Cal27 cells” value is reported as “not directly cytotoxic”. For the same molecule, in the data set on Jurkat T cells, the “cytotoxicity to Jurkat T cells” value was “not directly cytotoxic”. Also, the “cytotoxicity to ICIK cells” value with ICIK cells is given as “not directly cytotoxic”.

B1: nABP284 (peptide)
peptide: SRLKEIANSPTQFWRMVARNTLGNGAKQSLNIEHARL
With B1, in data set [1], the Kd was determined as 11.8 µM.
